Results from different studies.
Protocols differ between the studies behind these lines.
Target: Histamine H3 receptor (HRH3, Homo sapiens, UniProt Q9Y5N1)

SMILES	observed	technique	concentration	inhibition [%]
O=C(c1ccc(F)cc1)N(Cc1ccccc1)C1CCCCC1	cell-free assay		10 µM	15
CCN(Cc1ccccc1C(F)(F)F)C(=O)C1CCN(S(=O)(=O)c2ccc3[nH]ncc3c2)CC1	ligand displacement	radioligand	10 µM	6
N#Cc1cc(Cn2c(N3CCCC3)nc3ccccc32)ccc1F	ligand displacement		10 µM	1.97
CC(=O)Nc1ncc(CN2CCC[C@H](Cc3cc(C)nc(C)c3)C2)s1	ligand displacement		10 µM	10.8
CCCNc1nc2ccccc2n1Cc1ccc(Cl)cc1	ligand displacement		10 µM	-5.56
COc1ccc(-n2nc(OCCCN3CCCCC3)ccc2=O)cc1	ligand displacement		1 µM	23.3
CCS(=O)(=O)c1cc2cc(C[C@](O)(CC(C)(C)c3ccc(F)cc3C(N)=O)C(F)(F)F)[nH]c2cn1	ligand displacement		10 µM	11.7
CN1CCN(CCCOc2ccc(=O)n(-c3ccc(Cl)c(Cl)c3)n2)CC1	ligand displacement		1 µM	38.2
CCN(CC)c1ccc(C2Nc3ccc(C(=O)c4ccccc4)cc3NC3=C2C(=O)CC(C)(C)C3)cc1 (stereo not drawn)	ligand displacement	radioligand	10 µM	43
